Experimental data published in ChEMBL document CHEMBL1140296, “Anilinodialkoxyquinazolines: screening epidermal growth factor receptor tyrosine kinase inhibitors for potential tumor imaging probes” (J Med Chem, 2005).

Columns and labels:
[1] = biological target: T1, Epidermal growth factor receptor (Homo sapiens, UniProt P00533); assay: Inhibition of human EGFR tyrosine kinase phosphorylation expressed in mouse BaF3 cells; assay type: functional, cell-based
[2] = Lipophilicity, log P of the compound; assay type: physicochemical; details: octanol/water
Summary of the method: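 Log Po/w estimated by reversed-phase HPLC on a C8 column. Mobile phases were methanol with 0.25% 1-octanol and octanol-saturated water with 0.02 M MOPS and 0.15% n-decylamine, pH 7.4, at 1 mL/min. Uracil served as void marker. log k′w was obtained by linear extrapolation of retention over 60–85% methanol.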

[3] = biological target: T1, Epidermal growth factor receptor; assay: Displacement of [125I]4-(3-iodoanilino)-6,7-dimethoxyquinazoline from EGFR tyrosine kinase in human A431 cell membranes; design: species or system A-431
[4] = biological target: Receptor tyrosine-protein kinase erbB-4 (Homo sapiens, UniProt Q15303); assay: Inhibition of human ErbB4 tyrosine kinase phosphorylation expressed in human CEM/4 cells; assay type: functional, cell-based
Sequence of Receptor tyrosine-protein kinase erbB-4 (Q15303 whole entry): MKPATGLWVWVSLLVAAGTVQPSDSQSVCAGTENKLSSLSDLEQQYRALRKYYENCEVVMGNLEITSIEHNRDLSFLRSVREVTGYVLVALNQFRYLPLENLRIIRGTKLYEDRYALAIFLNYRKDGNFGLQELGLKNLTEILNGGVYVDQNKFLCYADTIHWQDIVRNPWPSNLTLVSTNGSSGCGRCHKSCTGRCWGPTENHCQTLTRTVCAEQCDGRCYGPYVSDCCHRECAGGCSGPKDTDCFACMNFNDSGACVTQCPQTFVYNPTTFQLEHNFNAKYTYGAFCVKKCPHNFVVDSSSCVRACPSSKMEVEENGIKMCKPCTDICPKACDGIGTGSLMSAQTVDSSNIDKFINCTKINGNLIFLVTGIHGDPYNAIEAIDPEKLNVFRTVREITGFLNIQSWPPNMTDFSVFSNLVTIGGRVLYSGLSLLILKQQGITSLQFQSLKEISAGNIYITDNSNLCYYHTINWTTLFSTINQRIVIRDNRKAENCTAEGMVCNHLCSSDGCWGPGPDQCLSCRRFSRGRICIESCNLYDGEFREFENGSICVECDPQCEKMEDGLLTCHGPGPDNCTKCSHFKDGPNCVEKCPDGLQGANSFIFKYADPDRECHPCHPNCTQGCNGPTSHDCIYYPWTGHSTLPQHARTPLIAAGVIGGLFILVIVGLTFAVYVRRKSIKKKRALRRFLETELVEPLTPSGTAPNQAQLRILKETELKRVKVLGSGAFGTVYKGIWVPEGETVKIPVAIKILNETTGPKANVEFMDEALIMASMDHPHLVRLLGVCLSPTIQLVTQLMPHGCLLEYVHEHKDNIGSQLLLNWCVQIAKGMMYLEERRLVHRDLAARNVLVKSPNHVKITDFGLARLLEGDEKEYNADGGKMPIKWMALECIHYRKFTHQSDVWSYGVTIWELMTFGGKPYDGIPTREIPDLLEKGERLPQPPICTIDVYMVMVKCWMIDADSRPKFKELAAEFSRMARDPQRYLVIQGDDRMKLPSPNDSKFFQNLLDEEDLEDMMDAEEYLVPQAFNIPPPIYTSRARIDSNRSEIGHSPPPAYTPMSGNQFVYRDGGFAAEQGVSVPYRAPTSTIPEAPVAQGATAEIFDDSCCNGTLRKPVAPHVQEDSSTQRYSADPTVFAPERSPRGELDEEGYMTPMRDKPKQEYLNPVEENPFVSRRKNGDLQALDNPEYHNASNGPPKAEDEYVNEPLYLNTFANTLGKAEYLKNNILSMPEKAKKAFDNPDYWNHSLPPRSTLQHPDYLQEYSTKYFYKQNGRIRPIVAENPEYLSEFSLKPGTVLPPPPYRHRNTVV
Summary of the method: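 CEM cells expressing ErbB4, grown in RPMI with 10% heat-inactivated FBS and G418, then serum-starved 24 h at 37 °C. About 10^7 cells/mL given inhibitor at three to five concentrations for 2 h at 37 °C, chilled 20 min, then stimulated with NRG1β 100 ng/mL final for 7 min on ice. Lysate glycoproteins captured on ConA. Phosphotyrosine read by 4G10 immunoblot. IC50 read against DMSO standard curve.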

[5] = biological target: Receptor tyrosine-protein kinase erbB-2 (Homo sapiens, UniProt P04626); assay: Inhibition of human ErbB2 tyrosine kinase phosphorylation expressed in mouse BaF3 cells; assay type: functional, cell-based
Sequence of Receptor tyrosine-protein kinase erbB-2 (P04626 whole entry): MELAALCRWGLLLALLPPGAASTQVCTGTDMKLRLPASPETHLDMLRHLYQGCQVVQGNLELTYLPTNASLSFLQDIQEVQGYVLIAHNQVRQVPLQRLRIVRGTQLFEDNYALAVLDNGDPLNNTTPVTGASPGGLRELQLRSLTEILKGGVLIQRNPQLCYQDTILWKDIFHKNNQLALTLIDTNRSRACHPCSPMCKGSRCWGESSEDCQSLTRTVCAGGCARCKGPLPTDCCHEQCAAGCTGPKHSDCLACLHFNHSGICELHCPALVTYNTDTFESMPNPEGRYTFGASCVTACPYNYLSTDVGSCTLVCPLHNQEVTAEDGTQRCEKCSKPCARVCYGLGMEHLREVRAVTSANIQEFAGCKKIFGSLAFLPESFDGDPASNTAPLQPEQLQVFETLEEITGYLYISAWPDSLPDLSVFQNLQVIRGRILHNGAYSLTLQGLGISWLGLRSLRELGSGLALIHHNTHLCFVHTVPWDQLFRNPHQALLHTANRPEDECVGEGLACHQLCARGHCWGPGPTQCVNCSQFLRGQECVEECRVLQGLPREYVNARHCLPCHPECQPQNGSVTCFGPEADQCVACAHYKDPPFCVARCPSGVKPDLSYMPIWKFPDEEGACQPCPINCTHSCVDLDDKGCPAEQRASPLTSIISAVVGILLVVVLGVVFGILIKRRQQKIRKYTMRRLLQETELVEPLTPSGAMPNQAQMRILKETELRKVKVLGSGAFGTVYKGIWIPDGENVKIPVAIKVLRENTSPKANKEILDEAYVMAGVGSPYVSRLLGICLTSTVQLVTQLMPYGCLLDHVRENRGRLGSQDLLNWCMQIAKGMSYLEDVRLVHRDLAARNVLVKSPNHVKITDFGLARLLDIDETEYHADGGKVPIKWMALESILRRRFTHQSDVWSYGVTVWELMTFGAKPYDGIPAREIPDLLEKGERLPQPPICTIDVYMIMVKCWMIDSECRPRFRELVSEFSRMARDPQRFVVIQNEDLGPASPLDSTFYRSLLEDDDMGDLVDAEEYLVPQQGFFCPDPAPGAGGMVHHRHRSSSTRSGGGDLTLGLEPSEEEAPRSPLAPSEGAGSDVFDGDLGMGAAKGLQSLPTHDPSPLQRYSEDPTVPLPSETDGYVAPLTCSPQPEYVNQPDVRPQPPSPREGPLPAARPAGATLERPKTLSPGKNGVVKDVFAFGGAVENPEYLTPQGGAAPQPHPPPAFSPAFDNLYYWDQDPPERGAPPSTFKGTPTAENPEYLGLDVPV

T1 sequence (P00533 whole entry): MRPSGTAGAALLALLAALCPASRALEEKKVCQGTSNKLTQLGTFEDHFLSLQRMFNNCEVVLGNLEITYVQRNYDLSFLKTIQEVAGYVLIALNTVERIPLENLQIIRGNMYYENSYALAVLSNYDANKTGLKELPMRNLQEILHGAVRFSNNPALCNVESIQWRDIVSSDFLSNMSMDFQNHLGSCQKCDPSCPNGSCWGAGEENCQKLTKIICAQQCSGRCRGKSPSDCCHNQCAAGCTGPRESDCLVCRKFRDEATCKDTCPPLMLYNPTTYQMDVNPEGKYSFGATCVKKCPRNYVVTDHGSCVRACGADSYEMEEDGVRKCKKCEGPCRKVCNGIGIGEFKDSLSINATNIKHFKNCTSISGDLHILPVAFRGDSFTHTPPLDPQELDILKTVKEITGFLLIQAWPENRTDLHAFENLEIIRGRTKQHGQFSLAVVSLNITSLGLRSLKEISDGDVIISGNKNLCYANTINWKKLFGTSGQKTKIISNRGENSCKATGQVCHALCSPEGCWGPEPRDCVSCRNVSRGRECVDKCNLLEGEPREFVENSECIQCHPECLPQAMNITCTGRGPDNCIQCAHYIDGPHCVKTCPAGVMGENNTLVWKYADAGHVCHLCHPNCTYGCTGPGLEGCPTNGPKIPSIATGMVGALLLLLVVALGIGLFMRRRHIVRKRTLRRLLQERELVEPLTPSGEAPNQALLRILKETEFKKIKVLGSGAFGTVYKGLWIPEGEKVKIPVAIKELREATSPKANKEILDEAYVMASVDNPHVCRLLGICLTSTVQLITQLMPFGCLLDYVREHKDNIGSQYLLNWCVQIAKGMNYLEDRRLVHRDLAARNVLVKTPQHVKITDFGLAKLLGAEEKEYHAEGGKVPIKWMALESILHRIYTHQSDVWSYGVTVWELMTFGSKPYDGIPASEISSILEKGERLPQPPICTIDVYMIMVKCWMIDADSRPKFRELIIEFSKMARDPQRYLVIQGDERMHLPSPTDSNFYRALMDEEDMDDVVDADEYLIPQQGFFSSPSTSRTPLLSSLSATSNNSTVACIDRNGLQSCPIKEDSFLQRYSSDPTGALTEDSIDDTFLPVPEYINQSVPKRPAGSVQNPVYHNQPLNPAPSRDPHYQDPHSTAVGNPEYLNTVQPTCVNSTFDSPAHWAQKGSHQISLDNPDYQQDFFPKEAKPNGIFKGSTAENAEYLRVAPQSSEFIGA

| SMILES | IC50 [1] [nM] | logP [2] | IC50 [3] [nM] | IC50 [4] [nM] | IC50 [5] [nM] |
| --- | --- | --- | --- | --- | --- |
| COc1cc2ncnc(Nc3cc(F)cc(C(F)(F)F)c3)c2cc1OC | 19.1 | 4.66 | 20 | – | – |
| COc1cc2ncnc(NCc3ccc(F)cc3)c2cc1OC | – | 3.02 | – | – | – |
| COc1cc2ncnc(Nc3cccc(Br)c3)c2cc1OC | – | 3.49 | – | 49 | – |
| CCOc1cc2ncnc(Nc3cccc(Br)c3)c2cc1OCC | 3.2 | 4.4 | 0.41 | 50 | 215 |
| COc1cc2ncnc(Nc3cccc(I)c3)c2cc1OC | 6.4 | 3.65 | 1.05 | – | – |
| COc1cc2ncnc(Nc3ccccc3F)c2cc1OC | 12.8 | 2.2 | 32.2 | – | – |
| COc1cc2ncnc(Nc3cccc(Cl)c3)c2cc1OC | – | 3.51 | – | – | – |
| COc1cc2ncnc(Nc3cccc(F)c3)c2cc1OC | – | 2.96 | – | – | – |

More lines, now with the values ahead:

| IC50 [1] [nM] | logP [2] | IC50 [3] [nM] | IC50 [4] [nM] | IC50 [5] [nM] | SMILES |
| --- | --- | --- | --- | --- | --- |
| 19.1 | 2.87 | 51 | – | – | COc1cc2ncnc(Nc3ccc(F)cc3)c2cc1OC |
| > 50 | 5.49 | 8.95 | – | – | CCOc1cc2ncnc(Nc3cc(F)cc(C(F)(F)F)c3)c2cc1OCC |
| 6.6 | 3.78 | 17 | > 100 | 231 | CCOc1cc2ncnc(NCc3ccc(F)cc3)c2cc1OCC |
| 15.8 | 3.02 | 9.31 | – | – | CCOc1cc2ncnc(Nc3ccccc3F)c2cc1OCC |
| 23.1 | 3.73 | 16 | – | – | CCOc1cc2ncnc(Nc3ccc(F)cc3)c2cc1OCC |
| 6.5 | 3.71 | 8.17 | – | – | CCOc1cc2ncnc(Nc3cccc(F)c3)c2cc1OCC |
| 4.6 | 4.62 | 0.64 | 59 | 69 | CCOc1cc2ncnc(Nc3cccc(I)c3)c2cc1OCC |
| 1.2 | 4.31 | 0.38 | – | – | CCOc1cc2ncnc(Nc3cccc(Cl)c3)c2cc1OCC |
